Primed or numbered codes have the meaning given here. Ends that are not written are not given here. FITC′ = fluorescein isothiocyanate
T1: TNPO1 (TEV-cleaved) (UniProt Q92973 1-898)
T1 sequence (looked up): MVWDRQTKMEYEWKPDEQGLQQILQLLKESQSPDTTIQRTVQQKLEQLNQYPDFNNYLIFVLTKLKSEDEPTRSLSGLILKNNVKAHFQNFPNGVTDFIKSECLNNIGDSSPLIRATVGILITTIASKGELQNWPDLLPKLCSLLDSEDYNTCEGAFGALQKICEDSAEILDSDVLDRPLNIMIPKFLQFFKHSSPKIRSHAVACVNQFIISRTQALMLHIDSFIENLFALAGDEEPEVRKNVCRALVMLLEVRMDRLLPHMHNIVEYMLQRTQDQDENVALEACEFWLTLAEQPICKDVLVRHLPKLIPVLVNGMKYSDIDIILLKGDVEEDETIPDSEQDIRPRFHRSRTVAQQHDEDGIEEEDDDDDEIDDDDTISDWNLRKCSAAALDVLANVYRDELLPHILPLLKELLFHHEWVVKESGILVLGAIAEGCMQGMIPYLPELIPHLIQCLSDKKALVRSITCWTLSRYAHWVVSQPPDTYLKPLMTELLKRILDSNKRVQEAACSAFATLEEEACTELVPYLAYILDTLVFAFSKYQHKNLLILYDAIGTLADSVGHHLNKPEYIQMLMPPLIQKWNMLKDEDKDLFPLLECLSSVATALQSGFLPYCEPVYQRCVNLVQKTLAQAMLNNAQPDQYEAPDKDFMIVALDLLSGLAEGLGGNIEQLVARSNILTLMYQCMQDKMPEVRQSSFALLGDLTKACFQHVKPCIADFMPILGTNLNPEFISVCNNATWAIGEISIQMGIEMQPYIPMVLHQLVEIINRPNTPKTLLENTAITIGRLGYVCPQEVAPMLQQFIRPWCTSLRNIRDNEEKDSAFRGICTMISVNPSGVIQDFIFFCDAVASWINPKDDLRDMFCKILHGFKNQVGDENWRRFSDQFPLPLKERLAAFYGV


Assays:
[1] = tested on: NTRs (importins) from HeLa cytosol; experiment: Pull-down from HeLa cytosol with biotinylated DPR, NTRs; assay type: binding; details: immobilized biotinylated peptide, western blot
How it was run: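 It was cleared at 21,000 g, 4°C. Cytosol was incubated under physiological buffer conditions with biotinylated DPR peptides immobilized on ovalbumin-blocked streptavidin beads, and bound NTRs were detected by western blot.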

TNPO1 (His-TNPO1) = experiment: SDD-AGE oligomer formation, TNPO1; assay type: biochemical; details: 10-fold molar excess: 2 μM importin, 20 μM TMR-DPR, pH 7.5, 200 mM NaCl, 1 h RT
Impα3 (His-Impα3) = experiment: SDD-AGE oligomer formation, Impα3; assay type: biochemical, rat; details: 10-fold molar excess: 2 μM importin, 20 μM TMR-DPR, pH 7.5, 200 mM NaCl, 1 h RT
[2] = tested on: TDP-43 (TDP-43-Tev-MBP/MBP-Tev-TDP-43-GFP); experiment: TDP-43 condensate formation with DPRs, microscopy; assay type: biochemical; details: TMR-labeled DPR, equimolar (1x) or two-fold (2x), 2 μM TDP-43/TDP-43-GFP, Tev cleavage, 200 mM NaCl, pH 7.5
How it was run: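 Size-exclusion-purified TDP-43-MBP-His (2 μM) was mixed with substoichiometric MBP-TDP-43-GFP-His (1:4–1:5). Condensates were imaged by laser scanning confocal microscopy.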

GST-GR25 / TDP-43 = experiment: Sedimentation of GST-GR25 with TDP-43 and NTRs; assay type: biochemical; details: anti-GST western blot, three independent experiments
How it was run: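 1 µM TDP-43-MBP-His was Tev-cleaved (20 µg/ml His-Tev, 60 min, 30°C) with or without equimolar GST-tagged DPR and/or NTRs. Samples were centrifuged 15 min at 21,000 g, 4°C. Equal volumes of supernatant and pellet were analysed by anti-GST western blot.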

TNPO1 (TEV-cleaved) = biological target: T1, TNPO1 (TEV-cleaved); experiment: fluorescence polarisation

Row | Molecule | oligomer formation of TNPO1 (SDS-resistant) (TNPO1 (His-TNPO1)) | oligomer formation of Impα3 (SDS-resistant) (Impα3 (His-Impα3)) | other results
1 | GP25: non-charged control DPR (GPGPGPGPGPGPGPGPGPGPGPGPGPGPGPGPGPGPGPGPGPGPGPGPGP; not fully specified; also: biotin, position not given here) | – | – | binding in pull-down [1]: not to the non-charged control DPR GP25
2 | TMR-GR25: tetramethylrhodamine (TMR)-labeled GR25 (GRGRGRGRGRGRGRGRGRGRGRGRGRGRGRGRGRGRGRGRGRGRGRGRGR; also: TMR label, position not given here) | oligomer formation | oligomer formation | –
3 | poly-GP: non-charged DPR species; in the experiments GP25 (GPGPGPGPGPGPGPGPGPGPGPGPGPGPGPGPGPGPGPGPGPGPGPGPGP; not fully specified; also: biotin, position not given here) [reference compound] | not poly-GP | not poly-GP | TDP-43 condensate formation [2]: no effect
4 | GST-GR25: recombinant GST fusion of GR25 | – | – | solubility of GST-GR25 (GST-GR25 / TDP-43; absence of TDP-43): completely soluble; solubility of GST-GR25 (GST-GR25 / TDP-43; presence of cleaved TDP-43): moved efficiently into the pellet fraction
5 | TMR-PR25: tetramethylrhodamine (TMR)-labeled PR25 (PRPRPRPRPRPRPRPRPRPRPRPRPRPRPRPRPRPRPRPRPRPRPRPRPR; also: TMR label, position not given here) | oligomer formation | oligomer formation | –
6 | {FITC′}-GRGRGRGRGRGRGRGRGRGRGRGRGRGRGRGRGRGRGRGRGRGRGRGRGR [FITC-GR25] | – | – | Kd (TNPO1 (TEV-cleaved)): ~200 nM
7 | {FITC′}-PRPRPRPRPRPRPRPRPRPRPRPRPRPRPRPRPRPRPRPRPRPRPRPRPR [FITC-PR25] | – | – | Kd (TNPO1 (TEV-cleaved)): ~200 nM

Source: publication PMC7814465 (Cell reports, 2020)
